Bioassay records deposited in PubChem BioAssay by Sanford-Burnham Center for Chemical Genomics.
Most compounds without a hit are left out; they make up all but 3.3% or so of the library.
SENP8 block-1: SENP8 (human) protease inhibition; Q96LD8; recombinant SENP8, Nedd8 substrate fluorescence; inhibition, % at 20 µM; 360,000 compounds, 0.64% hits; in the data active = inhibition mostly above about 40%, no sharp cut-off; inactive = mostly below about 27%
SENP6 inh: blocks the human protease SENP6; Recombinant SENP6 catalytic domain, aminoluciferin luminescence; 330,000 compounds, 1.8% hits; Q9GZR1; inhibition, % at 10 µM;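 active = inhibition above about 50% at the single tested dose, limit read from the data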
Target sequence (Q9GZR1 628-1112 limits assumed): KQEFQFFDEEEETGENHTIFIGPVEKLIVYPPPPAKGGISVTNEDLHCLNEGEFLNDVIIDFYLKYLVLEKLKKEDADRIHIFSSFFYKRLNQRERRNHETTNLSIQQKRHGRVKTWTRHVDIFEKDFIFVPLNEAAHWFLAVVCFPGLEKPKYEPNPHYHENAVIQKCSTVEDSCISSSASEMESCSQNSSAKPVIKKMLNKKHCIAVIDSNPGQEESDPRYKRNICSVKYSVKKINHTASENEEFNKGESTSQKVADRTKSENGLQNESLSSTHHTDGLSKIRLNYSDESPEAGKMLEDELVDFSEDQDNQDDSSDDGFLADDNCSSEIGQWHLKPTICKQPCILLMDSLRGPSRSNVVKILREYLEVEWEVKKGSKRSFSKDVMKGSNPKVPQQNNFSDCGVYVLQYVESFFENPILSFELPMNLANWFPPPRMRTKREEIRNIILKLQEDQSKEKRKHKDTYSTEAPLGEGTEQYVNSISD
SENP1 inh: blocks the human SENP1 SUMO protease catalytic domain; recombinant SENP1 catalytic domain, CyPet-SUMO1-YPet FRET cleavage; 360,000 compounds, 0.21% hits; AID 624204; Q9P0U3; inhibition, % at 10 µM;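 active = inhibition at least 30% at 10 µM, raw YFP signal under a set limit, fluorescence ratio 0.5 to 1.5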
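Material – human SENP1 catalytic domain · Input – SENP1 enzyme, 20 pM final · Compound dosing – single concentration of 10 µM compound, 0.5% DMSO final · Timing – enzyme reaction for 50 min at room temperature, dark · Measured by – FRET fluorescence in CFP and YFP emission channels · Control set – no-enzyme wells low, DMSO-plus-enzyme wells high control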
SENP8 block-2: SENP8 protease inhibition | purified SENP8, Z-RLRGG-aminoluciferin cleavage, luminescence | inhibition, % at 10 µM | 330,000 compounds, 1.2% hits | AID 2540 | Q96LD8; in the data active = inhibition above about 50%
SENP7 inh: blocks the human protease SENP7; inhibition, % at 5 µM; AID 434973; 330,000 compounds, 1.5% hits; recombinant SENP7, Z-RLRGG-aminoluciferin luminescence, 40 min; Q9BQF6;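 active = inhibition above about 50% at the single test dose, limit read from the data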
CendR NRP1 mod: NRP-1/CendR interaction modulation | O14786 | FAM-RPARPAR peptide binding to NRP-1, fluorescence polarization | inhibition, % at 25 µM | 360,000 compounds, 0.85% hits;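 active = inhibition or corrected inhibition above about 18%, plus a signal ratio from 0.5 to 1.5, limit read from the data, passing the limit was not always enough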
SENP8 confirm: human SENP8 inhibition, confirmed | shares compounds with SENP7 inh | Recombinant SENP8, Z-RLRGG-aminoluciferin luminescence, 60 min | AID 488912 | 6,200 compounds, 40% hits | inhibition, % at 12.5 µM;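 active = mean inhibition across replicates above about 50%, limit read from the data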
SENP6 conf: confirmation of human SENP6 protease inhibitors | recombinant SENP6, Z-RLRGG-aminoluciferin luminescence | inhibition, % at 12.5 µM | AID 488915 | shares compounds with SENP7 inh | 6,200 compounds, 58% hits
SENP7 conf: confirmation of human SENP7 protease inhibitors; shares compounds with SENP7 inh; recombinant SENP7, Z-RLRGG-aminoluciferin luminescence, 40 min; inhibition, % at 12.5 µM; 6,200 compounds, 69% hits; AID 488917
Casp3 select: selectivity test for SENP inhibitors: human caspase-3 inhibition; shares compounds with SENP7 inh; purified caspase-3, Z-DEVD-aminoluciferin luminescence, 60 min; inhibition, % at 12.5 µM; 6,200 compounds, 60% hits; AID 488918;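 active = mean inhibition above about 50%, limit read from the data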
Target sequence (P42574 28-227 limits assumed): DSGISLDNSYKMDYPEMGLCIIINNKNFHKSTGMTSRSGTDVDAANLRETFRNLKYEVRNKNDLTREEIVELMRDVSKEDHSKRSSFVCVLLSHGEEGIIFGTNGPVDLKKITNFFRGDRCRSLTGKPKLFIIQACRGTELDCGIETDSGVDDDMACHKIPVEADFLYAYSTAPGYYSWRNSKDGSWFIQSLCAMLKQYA
SENP luc ctr: interferes with luciferase luminescence in SENP counter-screen. shares compounds with SENP7 inh. inhibition, % at 12.5 µM. AID 488919. Pre-incubated SENP8/Z-RLRGG-aminoluciferin, luciferase luminescence interference. 6,200 compounds, 39% hits;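 active = mean inhibition above about 50% when retested at one dose, limit read from the data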
Each line names hits and unclear results; the compound was inactive in the other large screens (follow-up assays come after a bar, where shown).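 The calls were made as follows, unless noted: active = mean inhibition above about 50% in the one-dose retest (limit read from the data); inactive = the rest.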

CC(C)C[C@H]1CN(CCCC[C@H]2CNC(=O)C(=O)N2Cc2ccccc2)C(=O)C(=O)N1CC1CCCCC1	none (no result: SENP6 inh, SENP8 block-2, SENP7 inh)
COc1cc(Nc2ccn3nccc3n2)cc(OC)c1OC	none (no result: SENP6 inh, SENP8 block-2, SENP7 inh)
CCc1ccc(-c2csc(NC(=O)C3=COCCO3)n2)cc1	SENP6 inh 60 | SENP8 confirm inactive | SENP6 conf inactive | SENP7 conf 73 | Casp3 select inactive | SENP luc ctr inactive
Cc1ccc(-n2c(C)cc(C(=O)Cn3nc(C(=O)O)c4ccccc4c3=O)c2C)cc1	none
Cc1ccc(S(=O)(=O)N2CC3C(=O)C[C@@H](c4ccccc4)N(S(=O)(=O)c4ccccc4Cl)C3CC2c2ccccc2)cc1 (stereo partly specified)	none (no result: SENP6 inh, SENP8 block-2, SENP7 inh)
O=C(Nc1ccc(Cl)cc1Cl)c1cc2ccccc2o1	SENP7 inh 58.8 | SENP8 confirm inactive | SENP6 conf inactive | SENP7 conf inactive | Casp3 select inactive | SENP luc ctr inactive
CCOC(=O)c1cnc(SCC(=O)c2ccc(C)cc2)nc1N	none
O=C(O)C1OC(C(=O)O)C(C(=O)O)C1C(=O)O (stereo unspecified)	none (no result: SENP6 inh, SENP8 block-2, SENP7 inh)
COc1ccc(C2C(C(C)=O)=C(O)C(=O)N2c2cccnc2)c(OC)c1 (stereo unspecified)	none
Nn1cnnc1SCC(=O)N1CCc2ccccc2C1	none
C=CCc1ccc(OCc2ccc(C(=O)O)o2)c(OC)c1	SENP6 inh 78.6, SENP8 block-2 64.2, SENP7 inh 63.3 | SENP8 confirm 75.8 | SENP6 conf 75.8 | SENP7 conf 93.5 | Casp3 select inactive | SENP luc ctr 79.8
COc1n[nH]c(C(=O)Nc2cc(Cl)ccc2Cl)c1[N+](=O)[O-]	SENP6 inh 55 | SENP8 confirm inactive | SENP6 conf inactive | SENP7 conf inactive | Casp3 select inactive | SENP luc ctr inactive
Cc1nc2ccccc2c(=O)n1NC(=O)COc1ccccc1	SENP7 inh 57 | SENP8 confirm inactive | SENP6 conf inactive | SENP7 conf inactive | Casp3 select inactive | SENP luc ctr inactive
COc1ccc(/C=N/Nc2nncc3ccccc23)c(OC)c1	SENP6 inh 76.6, SENP8 block-2 64.5, SENP7 inh 77.9 | SENP8 confirm inactive | SENP6 conf 72.9 | SENP7 conf inactive | Casp3 select inactive | SENP luc ctr inactive
Cc1ccc(S(=O)(=O)/N=C2\C=C(Nc3ccc(O)cc3)C(=O)c3ccccc32)cc1	SENP8 block-1 80, SENP6 inh 84, SENP8 block-2 90, SENP7 inh 64 | SENP8 confirm 90 | SENP6 conf 95 | SENP7 conf 86 | Casp3 select 94 | SENP luc ctr inactive
COc1cccc(NC(=O)CC(=O)c2ccc([N+](=O)[O-])cc2)c1	SENP6 inh 71.2, SENP8 block-2 68.7, SENP7 inh 58.0 | SENP8 confirm 82.4 | SENP6 conf 79.7 | SENP7 conf 93.1 | Casp3 select 72.3 | SENP luc ctr 73.9
O=C1Nc2ccccc2-c2nnnn2C1N1CCC(Cc2ccccc2)CC1 (stereo unspecified)	none (no result: SENP6 inh, SENP8 block-2, SENP7 inh)
C=CCn1c(C(C)n2c(-c3cnccn3)nc3ccccc32)nc2ccccc21 (stereo unspecified)	none (no result: SENP6 inh, SENP8 block-2, SENP7 inh)
Nc1c(C(=O)Nc2ccccc2)nnn1-c1ccc2c(c1)OCCO2	SENP6 inh 85, SENP8 block-2 76, SENP7 inh 82 | SENP8 confirm 85 | SENP6 conf 84 | SENP7 conf 97 | Casp3 select 82 | SENP luc ctr 70
O=C1CC(c2nc3ccccc3[nH]2)CN1c1ccccc1 (stereo unspecified)	none
CCCCc1ccc(-c2ccc(Br)cc2O)nc1	SENP7 inh 67.6 | SENP8 confirm inactive | SENP6 conf inactive | SENP7 conf inactive | Casp3 select inactive | SENP luc ctr inactive
Cc1cnc(C(=O)Nc2ccccc2F)cn1	SENP6 inh 67.7 | SENP8 confirm inactive | SENP6 conf inactive | SENP7 conf 73.8 | Casp3 select 74.6 | SENP luc ctr inactive
COc1ccccc1CNC(=O)C1(C)CCN1C(=O)Cc1ccc(-c2ccccc2)cc1 (stereo unspecified)	none (no result: SENP6 inh, SENP8 block-2, SENP7 inh)
N/C(=N\OC(=O)c1cccs1)c1ccccc1	SENP8 block-2 91, SENP7 inh 99 | SENP8 confirm 93 | SENP6 conf 95 | SENP7 conf 101 | Casp3 select 97 | SENP luc ctr 93
CCCCn1nnnc1C(c1cc2ccccc2o1)N1CCCN(C(=O)OC(C)(C)C)CC1 (stereo unspecified)	none (no result: SENP6 inh, SENP8 block-2, SENP7 inh)
Cc1cc(O)c(/C=N/Nc2cccc(Cl)c2)c(=O)o1	SENP6 inh 69.9, SENP8 block-2 66.2 | SENP8 confirm 71.0 | SENP6 conf 71.4 | SENP7 conf 89.2 | Casp3 select 86.7 | SENP luc ctr 55.8
Cc1cccc(N=Cc2c(O)cc(C)oc2=O)c1	none
O=C(O)c1ccc(-c2nc(-c3ccccc3Cl)cs2)cc1	SENP6 inh 98, SENP8 block-2 95, SENP7 inh 94 | SENP8 confirm 98 | SENP6 conf 99 | SENP7 conf 102 | Casp3 select 97 | SENP luc ctr 93
Cc1cc(S(=O)(=O)NC2CCCCC2)ccc1OCC(=O)N1CCOCC1	CendR NRP1 mod 27
CCC(=O)Nc1cnc(NC(=O)c2cccc(F)c2)cc1C	SENP6 inh 58, SENP7 inh 59 | SENP8 confirm inactive | SENP6 conf inactive | SENP7 conf 78 | Casp3 select 83 | SENP luc ctr inactive
N/C(=N\OC(=O)c1ccc2c(c1)OCO2)c1cccnc1	SENP6 inh 74.3, SENP8 block-2 50.8, SENP7 inh 80.4 | SENP8 confirm 57.7 | SENP6 conf 57.1 | SENP7 conf 86.8 | Casp3 select 87.8 | SENP luc ctr 69.3
COC(=O)[C@@]12C[C@@H](CC(=O)N3CCCC3)C(=O)N(CCc3ccc(OC)c(OC)c3)C1=CCC(C)(C)C2	none (no result: SENP6 inh, SENP8 block-2, SENP7 inh)
Cc1ccc(CNC(=O)[C@H](C)N2C(=O)N3CCc4c([nH]c5ccccc45)[C@@]3(C)C2=O)cc1	none
c1ccc(CCN2CCN=C2Nc2ccccc2)cc1	none
COc1cc2c(cc1OC)C(CNC(=O)C=Cc1cc(OC)c(OC)c(OC)c1)C2 (stereo unspecified)	none (no result: SENP6 inh, SENP8 block-2, SENP7 inh)
O=C1C(Cl)=C(N2CCCCC2)C(=O)N1c1ccccc1Cl	none
